The values that follow come from paper PMC6527342 (Journal of chemical information and modeling, 2018).

The structures appear in SMILES notation.

Common to all, as to assay type: cell-based
Common to all, as to conditions: read-out: MIC of ceftazidime

In assay [1] the test system is Escherichia coli DH10B cells expressing IMP-1. Kind of assay: MIC assay, E. coli DH10B cells expressing IMP-1.
Assay [2] concerns Escherichia coli DH10B cells not expressing any MBL. Nature of the assay: MIC assay, E. coli DH10B control cells not expressing any MBL. The method, boiled down:
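Ceftazidime MIC was measured in complex medium against E. coli DH10B carrying no MBL. This strain served as the control for DH10B expressing NDM-1, IMP-1 or VIM-2.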

In assay [3] the test system is Escherichia coli DH10B cells expressing VIM-2. Kind of assay: MIC assay, E. coli DH10B cells expressing VIM-2.
Assay [4] has as its system Escherichia coli DH10B cells expressing NDM-1. Kind of assay: MIC assay, E. coli DH10B cells expressing NDM-1.

Turning to `CC(C)(O/N=C(\C(=O)N[C@@H]1C(=O)N2C(C(=O)[O-])=C(C[n+]3ccccc3)CS[C@H]12)c1csc(N)n1)C(=O)O` [ceftazidime], the MIC worked out at 512 µg/mL in assay [1], 0.5 µg/mL in assay [2], 32 µg/mL in assay [3] and 256 µg/mL in assay [4].

A word on the MIC: it is the lowest concentration that inhibits growth of the organism.
